Reference: ChEMBL document CHEMBL1140965, “New 1-indanone thiosemicarbazone derivatives active against BVDV” (Eur J Med Chem, 2008)

Tests used:
[1] = Cytotoxicity against MDBK cells after 3 days by MTS/PMS assay; type: cell-based, Bos taurus; details: cattle
Method in brief: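 MDBK cells seeded at 1 × 10^4 per well in MEM-FBS; serial compound dilutions added 24 h later (DMSO stocks 1 mg/mL). Cells proliferated 3 days at 37 °C. MTS/PMS was then added for 3 h at 37 °C and absorbance read at 490 nm. Viability is the percentage of untreated-cell absorbance. CC50 = 50% inhibition of proliferation, logarithmic interpolation from dose-response curves.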

[2] = system: Bovine viral diarrhea virus 1; assay: Antiviral activity against bovine viral diarrhoea virus type-1 NADL in MDBK cells assessed as inhibition of virus-induced cytopathic effect; type: functional, organism-based; details: Bovine viral diarrhea virus isolates and strains
Method in brief: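 MDBK cells seeded at 1 × 10^4 per well in MEM-FBS, 24 h at 37 °C, 5% CO2; medium replaced with serial compound dilutions (DMSO stocks 1 mg/mL), then BVDV inoculum giving >80% CPE by 3 days at 37 °C. Uninfected and virus-only controls on each plate. Read-out is MTS/PMS in MEM-DHS, absorbance 490 nm. EC50 = 50% protection against CPE, logarithmic interpolation from dose-response curves.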

[3] = Selectivity index, ratio of CC50 for MDBK cells to EC50 for bovine viral diarrhoea virus type-1 NADL; type: toxicity, cell-based; details: cattle, read-out: Ratio CC50/EC50
Method in brief: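 Ratio of CC50 to EC50. CC50 comes from a 3-day MTS/PMS proliferation assay on MDBK cells. EC50 comes from protection of MDBK cells against NADL-strain cytopathic effect after 3 days, read by MTS/PMS at 490 nm. Both values were derived by logarithmic interpolation from dose-response curves.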

Poliovirus 1 = assay: Antiviral activity against poliovirus type-1 Sabin; type: functional, organism-based; details: Enterovirus C
Human alphaherpesvirus 1 = assay: Antiviral activity against HSV1 F; type: functional, organism-based; details: Human alphaherpesvirus 1, F
[4] = system: Human immunodeficiency virus 1; assay: Antiviral activity against HIV1; type: functional, organism-based
[5] = system: Vesicular stomatitis virus; assay: Antiviral activity against Vesicular stomatitis virus type-1 Indiana; type: functional, organism-based

SMILES | CC50 at 72 h [1] [µM] | EC50 [2] [µM] | selectivity ratio [3] | EC50 (Poliovirus 1) [µM] | EC50 (Human alphaherpesvirus 1) [µM] | EC50 [4] [µM] | EC50 [5] [µM]
NC(=S)N/N=C1\CCc2ccccc21 | 156 | 18.1 | 8.6 |  |  |  | 
Cc1cccc2c1CC/C2=N\NC(N)=S | 165 | 8.13 | 20.3 |  |  |  | 
Cc1ccc2c(c1)CC/C2=N\NC(N)=S | 130 | 6.48 | 20.1 |  |  |  | 
NC(=S)N/N=C1\CCc2cc(Cl)ccc21 | > 27 | 8.8 | > 3.07 |  |  |  | 
COc1ccc2c(c1)CC/C2=N\NC(N)=S | 149 | 18.8 | 7.93 |  |  |  | 
Cc1cc2c(c(C)c1Cl)CC/C2=N\NC(N)=S | 72.5 | > 11.1 | < 6.53 |  |  |  | 
Cc1cc2c(c(C)c1Cl)/C(=N/NC(N)=S)CC2 | 80.7 | 7.4 | 10.9 |  |  |  | 
COc1cccc2c1CC/C2=N\NC(N)=S | 822 | 242 | 3.39 |  |  |  | 
COc1ccc2c(c1)/C(=N/NC(N)=S)CC2 | 106 | 26 | 4.09 |  |  |  | 
COc1ccc2c(c1OC)CC/C2=N\NC(N)=S | 141 | 11.5 | 12.2 |  |  |  | 
NC(=S)N/N=C1\CCc2cc(Br)ccc21 | > 15 | 1.81 | > 8.29 |  |  |  | 
Cc1cc(C)c2c(c1)CC/C2=N\NC(N)=S | 51.7 |  |  |  |  |  | 
Cc1cc(C)c2c(c1Br)CC/C2=N\NC(N)=S | 139 | 8.94 | 15.5 |  |  |  | 
COc1cc2c(cc1OC)/C(=N/NC(N)=S)CC2 | 140 | 1.75 | 80.3 | 64 | > 64 | > 38 | > 75.5
NC(=O)c1ncn([C@@H]2O[C@H](CO)[C@@H](O)[C@H]2O)n1 [RIBAVIRIN] | 54 | 4.62 |  |  |  |  | 
